Screening data as filed in PubChem.
This is a sample that favours compounds with a hit; in the whole collection about 2.4% have one here.
IMP-1 inhibitor = IMP-1 metallo-beta-lactamase inhibitors, primary screen, biochemical, epi-absorbance readout, Pseudomonas aeruginosa enzyme; hit rate 0.45% among 290,000; purified IMP-1, nitrocefin hydrolysis, epi-absorbance fluorescence; inhibition, % at 5.6 µM; metallo-beta-lactamase IMP-1 (Pseudomonas aeruginosa);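 active = inhibition above the mean plus 3 SD of all compounds in the same screening run, cut at about 4.5% in these data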;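 also: 0% = IMP-1 with DMSO and 100% = DMSO wells lacking enzyme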
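System: purified IMP-1; amount: IMP-1 0.2 nM before substrate addition; compound: single dose, 5.6 µM; times: 25 °C, 15 min preincubation, 25 min reaction; signal: Epi-absorbance via hydrolysed-nitrocefin quenching of white-plate fluorescence, 480/530 nm, EDTA stop; benchmarks: DMSO with and without IMP-1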
M18AAP inhibitor = PfM18AAP inhibitors, malaria aminopeptidase, primary screen, biochemical, QFRET, recombinant enzyme | inhibition, % at 7.35 µM | H-Glu-NHMec fluorogenic cleavage | M18 aspartyl aminopeptidase (Plasmodium falciparum 3D7) | AID 1822, 2009 | hit rate 1.2% among 290,000;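 active = inhibition above the campaign mean inhibition over all tested compounds plus 3 SD, cut at about 28% in these data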;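 also: 0% = plate median of test compound wells and 100% = 2 mM ZnCl2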
HGIII-sPLA2 inh = human group III sPLA2 inhibitors, primary screen, biochemical, QFRET, BODIPY PC-A2 liposome substrate | Group 3 secretory phospholipase A2 (Homo sapiens), Q9NZ20 | QFRET BODIPY PC-A2 liposome hydrolysis, fluorescence | inhibition, % at 12.2 µM | hit rate 0.56% among 370,000;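 active = inhibition above mean plus 3 SD of compounds lying within the high and low control bounds, cut at about 19% in these data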;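 also: 0% = median of test compound wells and 100% = no enzyme DMSO wells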
Target sequence (Q9NZ20 whole entry, looked up): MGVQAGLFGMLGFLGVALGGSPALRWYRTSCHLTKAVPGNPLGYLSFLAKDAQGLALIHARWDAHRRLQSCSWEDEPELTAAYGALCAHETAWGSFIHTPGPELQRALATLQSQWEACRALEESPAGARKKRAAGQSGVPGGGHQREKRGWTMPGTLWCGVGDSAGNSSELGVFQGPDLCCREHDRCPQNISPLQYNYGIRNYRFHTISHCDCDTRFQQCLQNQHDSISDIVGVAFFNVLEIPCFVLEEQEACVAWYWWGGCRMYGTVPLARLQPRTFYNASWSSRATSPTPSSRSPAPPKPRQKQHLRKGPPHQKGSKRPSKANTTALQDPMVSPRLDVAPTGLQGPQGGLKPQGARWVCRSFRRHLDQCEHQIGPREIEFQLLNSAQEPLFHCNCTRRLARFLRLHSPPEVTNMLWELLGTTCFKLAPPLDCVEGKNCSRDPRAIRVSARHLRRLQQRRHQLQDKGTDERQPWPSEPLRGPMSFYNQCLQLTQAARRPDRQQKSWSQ
VIM-2 inh = VIM-2 metallo-beta-lactamase inhibitors, primary screen, biochemical, epi-absorbance readout, Pseudomonas aeruginosa enzyme. purified VIM-2, nitrocefin hydrolysis, epi-absorbance fluorescence. inhibition, % at 5.6 µM. hit rate 0.89% among 290,000. AID 1527, 2009;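 active = inhibition above the mean of all tested compounds plus 3 SD, cutoff set per screening run, cut at about 7.5% in these data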;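 also: red hydrolysis product quenches plate fluorescence so inhibitors raise well fluorescence; 0% = enzyme with DMSO and 100% = DMSO without enzyme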
sPLA2 confirm = human group III sPLA2 inhibitors, confirmation, biochemical, QFRET, triplicate; shares compounds with HGIII-sPLA2 inh; recombinant hGIII-sPLA2, BODIPY PC-A2 QFRET fluorescence; inhibition, % at 12.2 µM; hit rate 34% among 2,000;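 active = mean inhibition across triplicates above the hit cutoff set in the earlier primary screen, cut at about 19% in these data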;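 also: 0% = enzyme with DMSO and 100% = DMSO wells lacking enzyme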
BODIPY interf = 535nm fluorescence optical interference, confirmation, artefact control for HGIII-sPLA2 inhibitor project, biochemical, QFRET. inhibition, % at 12.2 µM. AID 743282, 2014. hit rate 8.5% among 2,000. shares compounds with HGIII-sPLA2 inh. BODIPY FL product fluorescence interference;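 active = average inhibition above the solvent-only control mean plus 3 SD, cut at about 6% in these data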;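 also: 0% = DMSO with substrate plus product and 100% = DMSO with substrate alone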
535nm interf DR = 535nm fluorescence optical interference, dose response, artefact control for HGIII-sPLA2 inhibitor project, biochemical, QFRET | shares compounds with HGIII-sPLA2 inh | BODIPY FL product fluorescence interference, cell-free | IC50, µM | 240 tested, under 10 active | AID 743455, 2014;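 active = IC50 at or below 10 µM; inactive = IC50 above 10 µM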
Starred values were filed as active, the others as inactive; · = no result given.

SMILES | IMP-1 inhibitor | M18AAP inhibitor | HGIII-sPLA2 inh | VIM-2 inh | sPLA2 confirm | BODIPY interf | others
CNc1nn(-c2cccc(Cl)c2)nc1N | 0.6 | -14.9 | 21.6* | 1.9 | 35.2* | 2.6 | 535nm interf DR=>122
O=C1NC(=S)N(C(=O)c2ccc(F)cc2)/C1=C/c1cccnc1 | -2.9 | 3.3 | 20.4* | 0.1 | 0.3 | -1.0
N#Cc1cccc(NC(=O)OCCN2C(=O)CCC23CCC(c2ccccc2)CC3)c1 (centres undefined) | · | · | 4.6 | · | · | ·
COc1ccc(-c2cc(=O)oc3cc(OCC(=O)N4C[C@H]5C[C@@H](C4)c4cccc(=O)n4C5)ccc23)cc1 | -1.2 | -1.1 | -5.6 | 2.1 | · | ·
CCCOc1ccc(C(=O)NC(=S)Nc2nc3ccccc3s2)cc1 | 1.1 | -13.5 | 26.0* | -0.2 | 1.9 | -1.9
CC1CCN(CCCCOc2ccc(Br)cc2)CC1 | -2.8 | 0.4 | 20.4* | -2.9 | 3.9 | -13.6
O=C(Nc1cccnc1N1CCOCC1)c1cccs1 | -3.5 | -2.9 | 21.6* | -1.9 | 0.2 | -5.1
C[C@@H]1CNC(=O)c2c(C(=O)Nc3ccc(CNC(=O)OC(C)(C)C)cc3)ncn21 | · | · | -8.0 | · | · | ·
C[C@@H]1CN([C@H](C)CO)C(=O)CCCn2nncc2CO[C@H]1CN(C)C(=O)Nc1cccc(Oc2ccccn2)c1 | · | · | 20.3* | · | -8.0 | -10.4
N#Cc1c(NC(NC(=O)c2ccco2)C(=O)c2ccccc2)sc2c1CCCC2 (centres undefined) | -3.7 | 22.5 | -9.9 | -3.2 | · | ·
CC(C)(C)c1csc(NNC(=O)c2ccc(Br)cc2)n1 | -1.4 | -1.6 | 46.5* | -1.6 | 49.4* | 5.3 | 535nm interf DR=>122
COc1ccccc1N(C)S(=O)(=O)c1ccc(C(=O)NNC(=O)c2ccccc2O)cc1 | · | · | 20.1* | · | 2.0 | 1.0
COc1cccc2cc(C(=O)OC3CCN(C)CC3)c(=O)oc12 | -2.6 | -11.8 | -7.5 | 3.7 | · | ·
Cc1ccc(NC(=O)CN(C)Cc2nc3ccccc3c(=O)[nH]2)c(Br)c1 | -2.9 | -7.8 | 1.3 | -4.8 | · | ·
O=S(=O)(NCc1ccc(Cl)cc1)c1ccc(Br)cc1C1CC[C@@H](O)C1 (some centres undefined) | · | · | -11.0 | · | · | ·
Cc1ccc(NC(=O)Cc2ccc(Cl)cc2)nc1 | · | · | 1.8 | · | · | ·
O=C(c1ccc(-c2ccccc2)cc1)c1ccc([N+](=O)[O-])cc1 | -1.9 | 4.8 | · | -1.9 | · | ·
Cc1ccc2c(c1)c(N=Nc1cccc(C(=O)O)c1)c(O)n2C | 0.4 | -4.5 | 13.1 | -1.3 | · | ·
O=C(Nc1ccccc1C(=O)N1CCCCC1)c1cccs1 | -0.7 | 14.9 | 6.9 | -1.2 | · | ·
Cc1ccc(C)c(NC(=S)N/N=C/C(C)c2ccccc2)c1 (centres undefined) | -3.1 | 8.6 | 21.5* | -5.7 | 13.9 | 0.3
Nn1c(SCc2ccc([N+](=O)[O-])cc2)nnc1-c1n[nH]c2c1CCC2 | · | · | 1.5 | · | · | ·
C[C@@H]1CN([C@@H](C)CO)C(=O)CCCn2nncc2CO[C@@H]1CN(C)C(=O)Nc1ccccc1C(F)(F)F | · | · | 20.7* | · | -3.2 | -8.7
NC(=O)c1cc([N+](=O)[O-])ccc1NCc1cnccn1 | · | · | 20.4* | · | -6.5 | -3.9
N/C(=N\OC(=O)CCC1CCCC1)c1cccc([N+](=O)[O-])c1 | 0.8 | 0.5 | 20.8* | -1.0 | 5.7 | -8.1
CC(C)c1cc(-c2n[nH]c(=S)n2Cc2ccccc2)cs1 | 0.7 | -9.6 | -0.1 | 0.8 | · | ·
CCOc1ccc2c(c1)-c1c(ssc1=S)C(C)(C)N2C(=O)c1ccco1 | -1.1 | 7.4 | 20.6* | -1.2 | 35.8* | 1.2 | 535nm interf DR=>122
CCCCOc1ccc(C(=O)NCC(=O)N2CCN(C/C=C/c3ccccc3)CC2)cc1 | · | · | -16.6 | · | · | ·
CC(C)(C)C(=O)NC(=S)Nc1sc2c(c1C#N)CCCCC2 | -0.1 | 4.3 | 21.6* | -0.9 | 17.1 | 3.7
C=CCNCCOCCOc1ccc(C)cc1Br | -4.5 | 3.8 | 14.7 | 1.1 | · | ·
CC(C)(C)NC(=S)NNC(=O)c1ccncc1 | -3.7 | -4.0 | 23.1* | -3.3 | 6.9 | -4.7
